SUMO HTRF inh = SUMOylation inhibition; 0.36% of 290,000 active; HTRF SUMOylation assay, SAE1/SAE2 + UBC9, in vitro; inhibition, % at 35 µM; P63279; in the data active means inhibition above about 50%, passing the limit was not always enough; inconclusive means no clear call, values can overlap the other calls
Target sequence (P63279 whole entry, looked up): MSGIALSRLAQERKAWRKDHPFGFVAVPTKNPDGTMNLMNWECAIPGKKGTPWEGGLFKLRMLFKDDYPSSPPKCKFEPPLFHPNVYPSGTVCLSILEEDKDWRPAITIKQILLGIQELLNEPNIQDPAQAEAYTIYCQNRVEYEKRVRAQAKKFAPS
UCH37 inh = blocks the human deubiquitinase UCH37; 0.33% of 330,000 active; AID 588478; purified proteasome/UCH37, Ub-AMC cleavage fluorescence; Q9Y5K5; inhibition, % (test concentration not listed);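 active means mean inhibition over replicate wells above about 20%, limit read from the data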;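 further: 0% = compound-free wells with enzyme and 100% = wells lacking proteasome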
Target sequence (Q9Y5K5 whole entry, looked up): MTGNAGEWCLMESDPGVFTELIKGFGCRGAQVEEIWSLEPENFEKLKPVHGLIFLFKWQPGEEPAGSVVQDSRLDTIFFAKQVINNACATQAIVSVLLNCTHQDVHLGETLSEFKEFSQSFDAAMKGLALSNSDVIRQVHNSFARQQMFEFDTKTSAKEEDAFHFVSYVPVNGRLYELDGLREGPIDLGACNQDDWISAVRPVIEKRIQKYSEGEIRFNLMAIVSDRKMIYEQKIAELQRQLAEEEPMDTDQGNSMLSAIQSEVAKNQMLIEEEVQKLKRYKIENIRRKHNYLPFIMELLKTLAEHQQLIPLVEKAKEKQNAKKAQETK
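Material: Human UCH37 enzyme supplied as purified proteasome complex | Schedule: 30 min compound-proteasome preincubation then 25 min substrate reaction, room temperature | Detection: AMC fluorescence from Ub-AMC cleavage, excitation 355 nm, emission 460 nm | Benchmarks: Wells without proteasome as full block, compound-free enzyme plus substrate as uninhibited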
CTSL1 counter = blocks F. hepatica cathepsin L1 in PFM18AAP counter-screen; inhibition, % at 5.96 µM; AID 1906; recombinant F. hepatica cathepsin L1, Z-Leu-Arg-MCA fluorescence; 0.49% of 300,000 active;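 active means inhibition above the mean of all tested compounds plus 3 SD, set per screening campaign, cut at about 17% in these data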;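 further: 0% = plate median of test compound wells and 100% = 1 µM Z-Phe-Ala-diazomethylketone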
Neddyl block = blocks human cullin neddylation; P61081+Q13564; TR-FRET cullin neddylation, biochemical; inhibition, % at 25 µM; 0.58% of 360,000 active; in the data active means inhibition above about 36%
UCH37 confirm = confirmation of human UCH37 deubiquitinating enzyme inhibitors. shares compounds with UCH37 inh. Proteasome-bound UCH37, Ub-AMC cleavage fluorescence. inhibition, % at 20 µM. 27% of 480 active. AID 624100;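 active means average inhibition over replicates above about 50%, so the earlier screening hit is confirmed, limit read from the data; inactive means the rest, counted as false positives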;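 further: based on cleavage rate fitted by regression over a 30 min kinetic read; 0% = proteasome plus Ub-AMC and 100% = Ub-AMC without proteasome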
Numbers without * were called inactive; i = inactive; ? = inconclusive; · = not tested or not shown; ! = not confirmed by another sample. A selection: hits, their analogues and other compounds. The true share with any hit is near 1.4%.

SMILES	SUMO HTRF inh	UCH37 inh	CTSL1 counter	Neddyl block	others
CCCCCc1ccc(OCCOCCn2c[n+](C)c3ccccc32)c(CCCCC)c1	-11.0	33.3*	·	7.6	UCH37 confirm=57.0*
O=[N+]([O-])c1ccc(-c2ccc(C=NNc3nc(N4CCCC4)nc(N4CCCC4)n3)o2)cc1	·	-0.4	·	·
O=C(NCCC1=CCCCC1)C1COc2ccccc2O1 (stereo not given)	3.0	46.7*	4.8	0.9	UCH37 confirm=67.4*
CCc1ccc(NC(=O)NNC(=O)c2ccc3ccccc3c2O)cc1	2.0	-286.7	·	·
O=C(c1ccco1)[C@@H]1[C@@H]2C(=O)N(c3ccccc3)C(=O)[C@@H]2C2c3ccccc3C=CN21 (stereo not given in full)	34.7	63.6*	28.2*	-24.3	UCH37 confirm=5.0
O=c1cc(-c2ccco2)nc(-c2cccs2)o1	8.8	43.0*	1.6	·	UCH37 confirm=19.3
Cc1ccc(NC2=CC(=O)C(=O)c3ccccc32)cc1	94.0	46.5*	14.7	-58.1	UCH37 confirm=54.8*
Cc1ccccc1-c1cc2c(nn1)-c1ccccc1C2=O	88.4*	14.2	71.2*	-68.3
Cc1nnc(NC(=O)c2cccc(S(=O)(=O)N3CCc4ccccc43)c2)s1	-4.7	27.5*	3.7	7.4
COc1ccc2nc(NC(=O)c3ccco3)sc2c1	18.4	-38.2	2.4	48.4*
CC(=O)N(/N=C1\Sc2ccccc2C1=O)c1ccc(C)cc1C	22.2	·	7.3	-12.8
Cc1ccc(NC(=O)COC(=O)c2ccc([N+](=O)[O-])s2)c(C)c1	3.1	31.4*	28.2*	-20.1	UCH37 confirm=20.0
CC(C)(C)OC(=O)NCCCCCc1nnc(SCc2c(F)cccc2Cl)o1	-6.6	·	10.0	4.2
C/C(C=NNC(=O)c1c(Br)cnn1C)=C\c1ccccc1	·	5.6	·	·
O=C(CN1CCN(C(c2ccccc2)c2ccccc2)CC1)N1CCOCC1	21.8	5.1	-1.8	-0.2
O=C(CNC(=O)c1ccccn1)NN=Cc1ccccc1	·	2.6	·	·
COc1ccc(C(=O)NNC(=S)NC(=O)c2ccco2)cc1	6.1	6.3	0.8	-14.1
COc1ccc(-c2ccc3nnc(SCC(=O)NCC4CCCO4)n3n2)cc1 (stereo not given)	·	-95.9	1.3	59.0*
Cc1ccc(NC(=O)COC(=O)CNC(=O)C2CCCCC2)c(Br)c1	3.3	1.4	47.0*	2.0
COc1cc(C=Nn2cnnc2-n2nc(C)cc2C)cc([N+](=O)[O-])c1O	·	29.2*	·	·	UCH37 confirm=25.5
CCOC(=O)C1=C(COC(=O)c2ccc([N+](=O)[O-])s2)NC(=O)NC1C (stereo not given)	·	83.2*	·	-15.1	UCH37 confirm=27.1
CCS(=O)(=O)c1nn2c(N)c(/C=C3/C=CC(=O)C(OC)=C3)c(=O)nc2s1	-4.3	21.8*	6.9	-55.9
Cc1[nH][nH]c(=O)c1C(c1ccc(-c2cccc(Cl)c2)o1)c1c(C)[nH][nH]c1=O	88.3	80.5*	8.5	-13.4	UCH37 confirm=84.0*
NC(=O)CC(NC(=O)Cc1ccc(Br)cc1)c1ccc(NCCOc2ccccc2)c([N+](=O)[O-])c1 (stereo not given)	55.5	35.5*	-1.2	-32.3	UCH37 confirm=15.3
CCN1CCN(C(=O)c2cnn3c(C(F)F)cc(-c4ccc(C)cc4)nc23)CC1	23.1	-49.8	-0.6	47.8*
SMILES	SUMO HTRF inh	UCH37 inh	CTSL1 counter	Neddyl block	others
O=C(CN1C(=O)/C(=C/c2ccco2)SC1=S)Nc1ccc(C(=O)O)c(O)c1	71.8*	10.1	2.7	3.8
CCN(CC)C(=O)c1ccc(/C=C/c2c[nH]c3ccccc23)[n+](C)c1	-11.7	28.9*	7.9	-0.3	UCH37 confirm=33.3
CCOc1cc(C=NNc2nc(N3CCCCC3)nc(N3CCCCC3)n2)ccc1OC(=O)c1ccco1	·	3.5	·	·
CCCN1CCC(=NNc2ccc(S(=O)(=O)N3CCOCC3)cc2[N+](=O)[O-])CC1	-2.3	43.6*	6.4	-29.9	UCH37 confirm=-0.3
CC(C)=CCC/C(C)=C/CCC(C)=NO	·	2.7	·	·
C=CCN1C=CC(=C/C=C(/C#N)C(=O)OCC)C=C1	13.5	32.2*	8.6	-223.1	UCH37 confirm=41.1
Fc1ccccc1C=NNc1nn[nH]n1	·	2.3	·	·
COc1ccc(N2CCN(S(=O)(=O)c3cnc[nH]3)CC2)cc1	8.8	4.6	16.9*	-0.4
CCCn1c(NN=C(C)/C=C/c2ccccc2)nc2c1c(=O)[nH]c(=O)n2C	·	-16.1	·	·
CC(=O)c1ccc(NC2=C(N3CCOCC3)C(=O)c3ccccc3C2=O)cc1	9.0	31.6*	35.2*	-18.8	UCH37 confirm=51.0*
O=C(NN=C/C=C/c1ccco1)c1cncc(Br)c1	·	15.1	·	·
CCOC(=O)C1=C(C)OC2(O)c3ccccc3C(=O)C12O (stereo not given)	94.0*	79.3*	58.6*	-4.8	UCH37 confirm=71.9*
Cc1cccc(CCN2C(N(C)C)=NC[C@@H]2Cc2ccccc2)c1	·	3.7	·	-22.0
CCC(C)(C)c1ccc(OCCCC[n+]2cccc(C)c2C)c(C(C)(C)CC)c1	19.9	38.1*	1.3	-2.5	UCH37 confirm=59.4*
c1ccc(C[C@H]2CNCCN2CCCCC2CCCCC2)cc1	·	35.9*	-1.8	-19.3	UCH37 confirm=4.3
Cc1cccc(C)c1NC(=O)CSc1nnc(-c2ccco2)c(-c2ccco2)n1	44.1	·	1.1	2.3
O=C1Cc2ccccc2C(=O)N1CCc1ccccc1	22.5	61.8*	66.9*	4.8	UCH37 confirm=9.5
O=C(NN=Cc1ccccc1Cl)c1cccc(F)c1	·	2.6	·	·
COc1ccccc1N(N=C1Sc2ccccc2C1=O)C(C)=O	·	71.3*	·	·	UCH37 confirm=35.2
Cc1nnc(C)n1N=Cc1cccnc1	·	5.3	·	·
CC(=NNC(=O)c1c(Cl)c(C)nn1C)c1cccc(NC(=O)c2cccc(F)c2)c1	·	2.7	·	·
N#C/C(=C\c1ccc(N2CCOCC2)o1)C(=O)Nc1ccc(O)cc1	-8.4	28.6*	5.8	i	UCH37 confirm=25.4
CNC(=S)NN=Cc1cn(Cc2ccc(C)cc2)c2ccccc12	·	0.9	·	·
O=C(O)C(Cc1ccccc1)N1C(=O)/C(=C/c2cccs2)SC1=S (stereo not given)	14.8	5.9	·	-13.7
CCCOc1ccc(C=NNc2cccc([N+](=O)[O-])c2)c(O)c1	·	5.2	·	·
SMILES	SUMO HTRF inh	UCH37 inh	CTSL1 counter	Neddyl block	others
CC1=C(C(=O)OCC(C)C)C(c2cc3c(cc2Br)OCO3)NC(=O)N1C (stereo not given)	-14.6	-0.4	2.4	7.2
CCCCCCCCCCCCCCCC[n+]1cccc(C(=O)N(CC)CC)c1	-6.6	58.2*!	2.3	-7.3	UCH37 confirm=65.8*
O=[N+]([O-])c1ccc(O)c2ncccc12	-13.3	6.2	5.5	-49.6
C(=NNc1nc(N2CCCCC2)nc(N2CCCCC2)n1)c1c[nH]c2ccccc12	·	38.4*	·	·	UCH37 confirm=-58.9
Cc1nc2ccccc2c(=O)n1N=Cc1ccccc1	·	0.0	·	·
Cc1[nH]c(=O)[nH]c(=O)c1CSc1nnc([C@@H](NC(=O)OC(C)(C)C)C(C)C)o1	9.6	2.1	3.5	4.4
COc1ccc(C=NNC(=O)c2ccn[nH]2)cc1CN1CCOCC1	·	2.7	·	·
CC(=NNC(=O)C(=O)Nc1cc(C)ccc1C)c1ccncc1	·	3.1	·	·
C=CCOc1ccc(C=NNc2ccc(S(=O)(=O)Nc3ccccc3C(=O)O)cc2[N+](=O)[O-])cc1OC	·	86.3*	·	-64.9	UCH37 confirm=83.3*
